In all, about 320,000 compounds went through this assay and about 310 (0.097%) were called active. The full list was thinned out, with actives kept by preference. A number with no mark means an inactive call.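 Rule for the calls: active = mean replicate activation of at least 60% and every replicate at or above 60%; inconclusive = mean or all-replicate condition met, but not both; inactive = mean below 60% and not all replicates reaching 60%.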

This experiment is described as follows: activators of SR-BI mediated DiI-HDL uptake, primary screen, ldlA[mSR-BI] CHO cells, DiI fluorescence (AID 504775).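 Note: 0% = median plate neutral-control signal and 100% = twice that signal.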 The following applies: 3 h, at 12.5 µM, stronger effect = higher value, 100 = double the neutral-control signal. The method, boiled down:
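Material: SR-BI-overexpressing, LDLR-lacking CHO cells; schedule: compound exposure 3 h, 37 °C; reagent: DiI-labelled HDL at 10 µg/mL final; technique: bottom-read fluorescence, 550/595 nm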
Regarding `O=C1CC(c2ccccc2)C(=O)N2C(=O)CC(c3ccccc3)C(=O)N12` (stereo unspecified), the activation is 16.5%.

With `CC(C)C(c1nnnn1C1CCCCC1)N1CCN(C(=O)c2ccco2)CC1` (stereo unspecified), the activation is 4.65%.

With `O=C(C1=C(O)C(=O)N(Cc2ccccc2)C1c1cccnc1)c1ccco1` (stereo unspecified), the activation was 66.5% (active).

With `COc1cccc(-c2sc3ccc(OC)cc3c2-c2ccc(OCCN3CCCCC3)cc2)c1`, the activation is -2.84%.

Consider `CCN(CC)CCCC(C)n1c2nc(=O)[nH]c(=O)c-2nc2cc(Cl)ccc21` (stereo unspecified), for which the activation is -9.91%.

As for `COc1ccc(S(=O)(=O)N2CCC(C(=O)N3CCOCC3)CC2)cc1OC`, the activation is 0.407%.

In the case of `O=C(CC1Sc2ccccc2NC1=O)NNc1ccc(Cl)c(Cl)c1` (stereo unspecified), the activation was -45.6%.

Turning to `NC(=O)c1ncn([C@@H]2O[C@H](CNCc3cnc(N4CCOCC4)s3)[C@@H](O)[C@H]2O)n1`, the activation is -12%.

Turning to `CC1C(C)N(C(=O)CCl)c2ccccc2N1C(=O)CCl` (stereo unspecified), the activation is 12%.

As for `O=C1CC(c2ccccc2)C(c2ccccc2)=NN1` (stereo unspecified), the activation is 1.49%.

As to `NNc1cccc(C=Cc2ccccc2)cc1=O`, the activation was -16.6%.

With `CC(NC(=O)c1ccccc1)C(=O)Nc1ccccc1` (stereo unspecified), the activation is -16.6%.

Regarding `COc1cccc(/C=N/Nc2ccc(S(=O)(=O)Nc3ccccc3C(=O)O)cc2[N+](=O)[O-])c1O`, the activation is 4.5%.

With `NC(=O)c1ncn([C@@H]2O[C@H](CN=C3NS(=O)(=O)c4ccccc43)[C@@H](O)[C@H]2O)n1`, the activation was 74.1% (active).

Take `O=C(NNS(=O)(=O)c1ccc(F)cc1)c1ccc([N+](=O)[O-])cc1Cl`: the activation is 4.85%.

In the case of `Nc1ccc2c(c1)C(O)c1ccc(Cl)cc1-2` (stereo unspecified), the activation was 14.5%.

As to `COc1cc2c(cc1CNC[C@H]1O[C@@H](n3cnc(C(N)=O)n3)[C@H](O)[C@@H]1O)OCO2`, the activation was 13.6%.

For `O=C(NNC(=O)c1ccc2ccccc2c1)c1ccc(Cl)cc1`, the activation was 17.1%.

Turning to `CC(C)CN1CC(C)C(=O)N(c2ccccc2)C1=S` (stereo unspecified), the activation is 3.77%.

For the compound `COc1ccc(C(C(=O)NC2CCCCC2)N(C(=O)CCl)c2ccccc2Cl)cc1` (stereo unspecified), the activation was 88.3% (active).

Consider `COc1cccc2oc(CCc3ccccc3)cc(=O)c12`, for which the activation was 4.54%.

`C=CCOC(=O)N1CCC2CC1c1cc(-c3ccc(OC)cc3)ccc12` (stereo unspecified): the activation is 4.14%.

For the compound `O=C(O)c1ccc([N+](=O)[O-])cc1Sc1ccsc1`, the activation is -7.71%.

For `C[C@@H]1NS(=O)(=O)c2cc(Cl)ccc2O[C@@H]1c1ccccc1`, the activation is -33.6%.

In the case of `COC1C(CO)OC(n2cnc3c(=S)nc(N)[nH]c32)C1O` (stereo unspecified), the activation is 8.65%.

`O=C1C(Cl)=C(Oc2ccccc2)C(=O)c2ccccc21`: the activation is -13.1%.

Turning to `CC(C)(C)OC(=O)N(Cc1ccccc1)Cc1ccc(OCc2cccc(NC(=O)c3ccccc3)c2)cc1`, the activation is -30.4%.

With `Cc1ccc(NC(=O)C(C)OC(=O)C2CC3CCCC(C2)C3=O)cc1S(=O)(=O)N1CCOCC1` (stereo unspecified), the activation was -2.41%.

Take `COc1cc(C(=O)N2CCN(S(=O)(=O)c3ccc(C(C)C)cc3)CC2)ccc1OCC(=O)N1CCOCC1`: the activation was 10.9%.

With `O=C1OCC2=C1C(c1ccc(Cl)cc1)c1cc3c(cc1O2)OCO3` (stereo unspecified), the activation is -14%.

As to `O=C(NC(=O)N1CCOCC1)c1ccccc1`, the activation is 67.4% (active).

As for `O=[N+]([O-])c1ccc(N=NNc2ccc([N+](=O)[O-])cc2)cc1`, the activation is 5.77%.

For the compound `CCOC(=O)C(Cc1ccc(N)cc1)N1C(=O)c2ccccc2C1=O` (stereo unspecified), the activation was -16%.

For the compound `COc1cc(S(=O)(=O)N2CCN(C(=O)C3CC3)CC2)ccc1NC(C)=O`, the activation was 60.7% (active).

In the case of `COC1=CC(=O)OC(c2ccc(OC)cc2)C1` (stereo unspecified), the activation was 14.1%.

As for `Cc1cc(NC(=O)c2cc3ccccc3o2)no1`, the activation was 18.7%.

Regarding `O=C(NCC(O)c1ccc([N+](=O)[O-])cc1)C1CCCCC1` (stereo unspecified), the activation is 2.53%.

For `OC(COc1ccccc1)CN1CCN(c2cccc(Cl)c2)CC1` (stereo unspecified), the activation was -8.42%.

As to `Oc1[nH]c2ccccc2c1N=Nc1c(F)c(F)c(F)c(F)c1F`, the activation was -15.7%.

As for `CC(=O)OC1CCC2(C)C(=CCC3C4CC(=O)N(O)C(=O)C4(C)CCC32)C1` (stereo unspecified), the activation was 19%.

With `O=c1nc(NO)ccn1C1CCCO1` (stereo unspecified), the activation is 15.7%.

In the case of `O=C1OC(Cc2ccccc2)C(c2ccccc2)C1=O` (stereo unspecified), the activation is 5.71%.

For the compound `CN(O)C(=S)c1ccccc1`, the activation is 24.5%.

Turning to `O=C(C[C@H]1C[C@H](C(=O)N2CCOCC2)[C@@]2(CCC3CCCC3)c3[nH]c4ccc(Cl)cc4c3CCN2C1=O)NCc1ccco1`, the activation was 82.2% (active).

Consider `O=S(=O)(O)c1cc2onnc2c2ccccc12`, for which the activation is 15.5%.

As to `COc1cc(C(=O)CCc2ccc3c(c2)OCO3)cc(OC)c1OC`, the activation is -43.2%.

As for `COC(=O)CC(CC(=O)OC)n1cccc1`, the activation is 7.62%.

With `CCCN(CCC)CC(O)COc1ccccc1C(=O)Nc1ccccc1` (stereo unspecified), the activation was 102% (active).

On to `CSCCC(NC(=O)COc1ccccc1)C(=O)N1CCN(c2cccc(C(F)(F)F)c2)CC1` (stereo unspecified), for which the activation is -13.3%.

With `CC(C)[C@@H](C(=O)OCC(=O)c1ccc2c(c1)NC(=O)CO2)N1C(=O)c2ccccc2C1=O`, the activation was 1.12%.

Turning to `CCc1c(Nc2ccccc2Cl)nc(N)[nH]c1=O`, the activation is 15.3%.

On to `CCc1c(Nc2ccccc2C)nc(N)[nH]c1=O`, for which the activation is -3.67%.

With `CC(=O)OCC(=O)C1(O)CCC2C3CC(C)C4=CC(=O)CCC4(C)C3C(O)CC21C` (stereo unspecified), the activation was -0.166%.

As for `COc1ccc(CC(=O)NC(C)c2ccc(Cl)c(Cl)c2)cc1S(=O)(=O)N1CCOCC1` (stereo unspecified), the activation was -4.63%.

As to `COc1ccc(C2NCCCC2c2ccccc2)cc1` (stereo unspecified), the activation is -26.9%.

For `CC(=O)CSc1nc(CCc2ccccc2)c(C#N)c(=O)[nH]1`, the activation is 11%.

As to `c1ccc(C(=NNc2nc3ccccc3s2)c2ccccn2)cc1`, the activation was -40.5%.

Consider `COc1cc(O)c2c(=O)c3c(O)c(O)ccc3oc2c1OC`, for which the activation is -10.1%.

For `CCCCN1CC(COc2ccccc2)Oc2cccc(F)c2S1(=O)=O` (stereo unspecified), the activation is -3.91%.

Take `CN(Cc1ccccc1)C(=O)c1ccc(NC2=NC3CS(=O)(=O)CC3S2)cc1` (stereo unspecified): the activation is -2.73%.

Regarding `CCCN(CCC)S(=O)(=O)c1cc2c(cc1Br)CCN2C(=O)CC`, the activation was -7.1%.

For `O=S(=O)(Cc1ccc(Cl)cc1Cl)c1ccc(Cl)cc1`, the activation was -15.8%.

`Cc1ccc(C(=O)O)c(NC=O)c1OCc1ccccc1`: the activation is 19.3%.

Turning to `NC(=S)NN=C1CCCC(C(F)(F)F)C1` (stereo unspecified), the activation was -74%.

With `O=C1CC(C(=O)O)NC(=S)N1` (stereo unspecified), the activation was 3.49%.

Regarding `S=C(Nc1ccccc1)Nc1ccc2ccccc2c1`, the activation is -9.12%.

Consider `COC(=O)Cc1c(-c2[nH]c3ccccc3c2CC(=O)OC)[nH]c2ccccc12`, for which the activation is -37.9%.

For `NS(=O)(=O)c1ccc(NC(=O)COC(=O)c2ccco2)cc1`, the activation was -5.86%.

As for `CCCCOC(=O)c1[nH]c(C)c(C(=O)OC)c1C`, the activation is 176% (active).

Regarding `CCOc1ccc(CCNC(=O)COC(=O)C2CCN(S(=O)(=O)c3ccccc3)CC2)cc1OCC`, the activation is -35%.

Turning to `CN(C)CCNC(=O)c1ccc(Cl)c2cc3ccccc3nc12`, the activation is 8.43%.

For `O=C(NCCc1ccccc1)c1c[nH]c2ccc(F)cc2c1=O`, the activation was -17.9%.

Consider `CCOC(=O)c1c(C)[nH]c(C(=O)OCC(=O)c2ccc(OC)cc2OC)c1C`, for which the activation is -45.7%.

On to `Cc1ccc2c(c1)NC(=O)[C@@]1(C)[C@@H](c3ccccc3)[C@H]3COc4ccc(Cl)cc4[C@@H]3N1C2=O`, for which the activation is 138% (active).

Take `Cc1ccc2c(O)c(Cc3ccccc3)c(=O)[nH]c2n1`: the activation is -7.66%.

Regarding `COc1ccc(S(=O)(=O)N2CCc3ccccc32)cc1C(=O)Nc1cc(S(C)(=O)=O)ccc1Cl`, the activation was -27.5%.

With `Cc1nc(N)sc1-c1ccccc1`, the activation was -11.1%.

On to `O=[N+]([O-])c1ccc(COc2ccccc2CN2CCOCC2)cc1`, for which the activation is 19.3%.

`CCOC(=O)CCC(NC(=O)c1ccc(CNc2nc3cc(C(F)(F)F)ccc3nc2C(=O)OCC)cc1)C(=O)OCC` (stereo unspecified): the activation is -43.7%.

On to `CC1=CC(C)(C)Nc2ccc(OC(=O)CN3C(=O)C4CCCCC4C3=O)cc21` (stereo unspecified), for which the activation was 9.46%.

For the compound `O=c1[nH]c(=S)[nH]c(O)c1/C=C1\C=Nc2ccccc21`, the activation was 12.1%.

In the case of `COc1cc2c(cc1OC)C1C(=O)c3cc(OS(C)(=O)=O)c(OC)cc3C1N(C)C2=O` (stereo unspecified), the activation was 1.01%.

In the case of `COc1ccccc1N(CC(=O)Nc1c(C)n(C)n(-c2ccccc2)c1=O)S(=O)(=O)c1ccccc1`, the activation is 12%.

As for `CCc1ccccc1NC(=O)CN(C)S(=O)(=O)c1ccc2c(c1)c(=O)n(C)c(=O)n2C`, the activation was -3.85%.

`Cc1ccccc1N1CCN(C(=O)c2cccnc2)CC1`: the activation was 2.45%.

As for `COc1cc(NC(=S)NCc2ccc(S(N)(=O)=O)cc2)cc(OC)c1`, the activation was 1.73%.

Take `COc1ccc(/C=C2/CCCc3ccccc3C2=O)cc1`: the activation was -12.7%.

Take `Nc1ccc2c(c1)C(=Cc1cccnc1)c1ccccc1-2`: the activation was -10.7%.

Take `C/C(=N\Nc1ccccc1)c1cccs1`: the activation was 13.7%.

Turning to `COc1ccc(CNC(=O)C[C@H]2C[C@H](C(=O)N3CCOCC3)[C@@]3(CCC4CCCC4)c4[nH]c5ccc(Cl)cc5c4CCN3C2=O)cc1OC`, the activation is -30.3%.

For `COc1ccc(C(CNC(=O)c2cccc(S(=O)(=O)Nc3ccc(Br)cc3)c2)N(C)C)cc1` (stereo unspecified), the activation was 24.3%.
